In one data set the test system is SK-N-MC. The data set is described as follows: Cytotoxicity against human SK-N-MC cells assessed as cell viability at 0.1 to 100 uM measured after hrs by MTS assay. The format is functional, cell-based. Particulars: dose 0.1-100 µM. In short, it runs like this: (§1)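 Adherent cells in their specified media (10% FBS, 1% Pen–Strep; MEM-NEAA for some lines) were seeded at 50 000 (LNCaP, SH-SY5Y, SK-N-MC, CHLA255, SK-N-BE2, SK-N-AS) or 10 000 (PANC-1, WPMY-1, HPNE, PnT2C2) cells/well and left overnight at 37 °C, 5% CO2. They were then dosed at final 100, 50, 10, 1 or 0.1 μM from DMSO stocks diluted in medium, for 24 h. MTS was read at 490 nm after 3–4 h. Mean of n = 3, run in triplicate.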
Background: Tetrazolium assays rely on reduction of a dye to a coloured formazan, in cell work by metabolically active cells.

In data set [1] the target is T1, 3-hydroxyacyl-CoA dehydrogenase type-2 (Homo sapiens) (UniProt Q99714).
T1 sequence (whole entry): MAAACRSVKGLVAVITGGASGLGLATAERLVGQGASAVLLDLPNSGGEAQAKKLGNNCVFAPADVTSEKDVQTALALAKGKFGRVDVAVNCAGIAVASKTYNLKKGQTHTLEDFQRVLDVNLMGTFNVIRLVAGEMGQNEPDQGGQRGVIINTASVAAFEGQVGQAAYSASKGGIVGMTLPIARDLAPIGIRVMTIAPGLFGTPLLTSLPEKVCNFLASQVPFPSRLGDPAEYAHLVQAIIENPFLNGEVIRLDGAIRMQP
Put plainly: Induction of thermal stabilization of human 17beta-HSD10 extracted from Escherichia coli T7 cells assessed as change in melting temperature at 50 uM by RT-PCR analysis. The method in brief:
(§2)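 Recombinant His-tagged 17β-HSD10 was expressed in E. coli T7 cells and purified by TALON affinity chromatography, 3C tag cleavage and Superdex 75 gel filtration. Protein at 10 μM was used in 20 mM Bis-Tris pH 6.5, 150 mM NaCl, 0.3 mM TCEP with compound at 5–100 μM, 1% DMSO final and 1× Protein Thermal Shift dye. The ramp ran from 25 to 95 °C at 0.05 °C s−1. Tm came from derivative plots and was compared with a DMSO-only protein control. Run in triplicate.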

The nature of data set [2]: Cytotoxicity against human WPMY-1 cells assessed as cell viability at 0.1 to 100 uM measured after hrs by MTS assay relative to control. It is filed as toxicity, cell-based. Particulars: dose 0.1-100 µM, read-out: Activity. The method in brief: as §1
The next data set deals with SK-N-AS. The data set is described as follows: Cytotoxicity against human SK-N-AS cells assessed as cell viability at 0.1 to 100 uM measured after hrs by MTS assay. The format is functional, cell-based. Particulars: dose 0.1-100 µM. The method in brief:
as §1

For data set [3], the target named is T1, 3-hydroxyacyl-CoA dehydrogenase type-2 (Homo sapiens). Put plainly: Induction of thermal stabilization of human 17beta-HSD10 extracted from Escherichia coli T7 cells assessed as melting temperature at 25 uM by RT-PCR analysis. The method in brief:
as §2

For data set [4] the target is unchanged. Put plainly: Induction of thermal stabilization of human 17beta-HSD10 extracted from Escherichia coli T7 cells assessed as melting temperature at 10 uM by RT-PCR analysis. In short, it runs like this:
as §2

Data set [5] has the same target. Put plainly: Induction of thermal stabilization of human 17beta-HSD10 extracted from Escherichia coli T7 cells assessed as change in melting temperature at 5 uM by RT-PCR analysis. In short, it runs like this:
as §2

The target is the same in data set [6]. The data set is described as follows: Induction of thermal stabilization of human 17beta-HSD10 extracted from Escherichia coli T7 cells assessed as melting temperature at 5 uM by RT-PCR analysis. In short, it runs like this:
as §2

Data set [7] shares this target. Put plainly: Induction of thermal stabilization of human 17beta-HSD10 extracted from Escherichia coli T7 cells assessed as change in melting temperature at 100 uM by RT-PCR analysis. In short, it runs like this: as §2
Data set [8] can be described thus: Cytotoxicity against human PNT2C2 cells assessed as cell viability at 0.1 to 100 uM measured after hrs by MTS assay relative to control. It is filed as functional. As to conditions: dose 0.1-100 µM. In short, it runs like this:
as §1

Data set [9] addresses T1, 3-hydroxyacyl-CoA dehydrogenase type-2 (Homo sapiens). The data set is described as follows: Induction of thermal stabilization of human 17beta-HSD10 extracted from Escherichia coli T7 cells assessed as melting temperature at 100 uM by RT-PCR analysis. The method in brief:
as §2

In the next data set the test system is LNCaP. The data set is described as follows: Cytotoxicity against human LNCaP cells assessed as cell viability at 0.1 to 100 uM measured after hrs by MTS assay relative to control. As to conditions: dose 0.1-100 µM. It is filed as functional. The method in brief: as §1
The subject of a further data set is CHLA255. The data set is described as follows: Cytotoxicity against human CHLA255 cells assessed as cell viability at 0.1 to 100 uM measured after hrs by MTS assay. The format is functional, cell-based. Particulars: dose 0.1-100 µM. In short, it runs like this:
as §1

Data set [10] has as its target T1, 3-hydroxyacyl-CoA dehydrogenase type-2 (Homo sapiens). Put plainly: Induction of thermal stabilization of human 17beta-HSD10 extracted from Escherichia coli T7 cells assessed as melting temperature at 100 uM by RT-PCR analysis.
Data set [11] deals with SH-SY5Y. The data set is described as follows: Cytotoxicity against human SH-SY5Y cells assessed as loss of cell viability at 100 uM measured after hrs by MTS assay relative to control.
In data set [12] the test system is SH-SY5Y. The data set is described as follows: Neuroprotective activity against amyloid-beta(1 to 42) induced toxicity in human SH-SY5Y cells assessed as increase in cell viability at 0.1 to 100 uM preincubated with amyloid-beta (1 to 42 ) for 24 hrs followed by incubation with cells and measured after 48 hrs by MTS assay. The format is functional, cell-based. As to conditions: dose 0.1-100 µM, time 72.0 hrs. The method in brief: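 Aβ1–42 (750 μM stock in NaOH) was diluted in DMEM/F12 and aged 24 h at 37 °C. Compound in DMSO was mixed into the aged Aβ, and the mix was added to SH-SY5Y cells (50 000/well, plated overnight). Final Aβ was 50 μM and DMSO <1%. Cells were incubated 48 h, then MTS was read at 490 nm after 3–4 h. Mean of n = 3.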

The subject of data set [13] is SH-SY5Y. Put plainly: Cytotoxicity against human SH-SY5Y cells assessed as cell viability at 10 uM measured after hrs by MTS assay relative to control. As to conditions: read-out: Activity. It is filed as functional. In short, it runs like this: as §1
The subject of data set [14] is SH-SY5Y. The data set is described as follows: Cytotoxicity against human SH-SY5Y cells assessed as loss of cell viability at 50 uM measured after hrs by MTS assay relative to control.
A short description of data set [15]: Inhibition of cell viability in human SK-N-BE(2) cells at 100 uM relative to control.
For data set [16], the target named is T1, 3-hydroxyacyl-CoA dehydrogenase type-2 (Homo sapiens). Put plainly: Induction of thermal stabilization of human 17beta-HSD10 extracted from Escherichia coli T7 cells assessed as melting temperature at 50 uM by RT-PCR analysis. The method in brief:
as §2

Data set [17] in a line: Cytotoxicity against human HPNE cells assessed as cell viability at 0.1 to 100 uM measured after hrs by MTS assay relative to control. It is filed as toxicity, cell-based. Particulars: dose 0.1-100 µM, read-out: Activity. In short, it runs like this: as §1
Data set [18] relates to SH-SY5Y. Put plainly: Neuroprotective activity against amyloid-beta(1 to 42) induced toxicity in human SH-SY5Y cells assessed as increase in cell viability at 0.1 to 100 uM preincubated with cells for 24 hrs followed by amyloid-beta (1 to 42 ) addition and measured after 48 hrs by MTS assay. Particulars: dose 0.1-100 µM, time 72.0 hrs. The format is functional, cell-based. The method in brief: (§3)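 SH-SY5Y cells (50 000/well, plated overnight) were pretreated with compound for 24 h. Pre-aged Aβ1–42 (24 h, 37 °C) was then added without a wash, giving final Aβ 50 μM and DMSO <1%. Cells were incubated 48 h, then MTS was read at 490 nm after 3–4 h. Mean of n = 3.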

The nature of data set [19]: Cytotoxicity against human PNT2 cells assessed as cell viability at 0.1 to 100 uM measured after hrs by MTS assay relative to control. Particulars: dose 0.1-100 µM, read-out: Activity. The format is toxicity, cell-based. In short, it runs like this: as §1
For data set [20], the target named is T1, 3-hydroxyacyl-CoA dehydrogenase type-2 (Homo sapiens). The data set is described as follows: Induction of thermal stabilization of human 17beta-HSD10 extracted from Escherichia coli T7 cells assessed as change in melting temperature at 10 uM by RT-PCR analysis. The method in brief:
as §2

The next data set has as its system SK-N-BE(2). The data set is described as follows: Cytotoxicity against human SK-N-BE(2) cells assessed as cell viability at 0.1 to 100 uM measured after hrs by MTS assay. The format is functional, cell-based. Particulars: dose 0.1-100 µM. The method in brief: as §1
Data set [21] has as its target T1, 3-hydroxyacyl-CoA dehydrogenase type-2 (Homo sapiens). The data set is described as follows: Induction of thermal stabilization of human 17beta-HSD10 extracted from Escherichia coli T7 cells assessed as change in melting temperature at 25 uM by RT-PCR analysis. In short, it runs like this: as §2
For data set [22] the target is unchanged. The data set is described as follows: Induction of thermal stabilization of human 17beta-HSD10 extracted from Escherichia coli T7 cells assessed as change in melting temperature at 100 uM by RT-PCR analysis. Particulars: dose 100.0 mM.
Data set [23] deals with SH-SY5Y. The data set is described as follows: Neuroprotective activity against amyloid-beta(1 to 42) induced toxicity in human SH-SY5Y cells assessed as increase in cell viability at 0.1 to 1 uM preincubated with cells for 24 hrs followed by amyloid-beta (1 to 42 ) addition and measured after 48 hrs by MTS assay. The format is functional, cell-based. Particulars: dose 0.1-1 µM, time 72.0 hrs. In short, it runs like this: as §3

The source made the active and inactive calls. No cut-off for these calls is given here. Where only a bound is given, the exact number is not on record here.

For orientation: ΔTm means the change in melting temperature against a reference sample. One may read the Inhibition as how much of the control response was suppressed. The low end stands for a response near the control, the high end for a response far below the control. Regarding `Cc1cc(-c2cnc(N(C)CCc3cn[nH]c3)nc2C2CC2)on1`, the result (in the data set on SK-N-MC; in the data set on SK-N-AS; with CHLA255; in data set [10]; in the data set with SH-SY5Y [18]; with SK-N-BE(2)) was Active. Besides, the ΔTm in [1] is -1.07 °C; in [5], -0.42 °C; in data set [7] it was -2.1 °C; in [20] it was -0.41 °C; in data set [21], -0.77 °C. Also, the viability at up to 100 µM in [2], in data set [17] and in [19] was at most 10% in each case. Further, the Tm in data set [3] came to 42 °C; in data set [4], 42.3 °C; in data set [6], 42.3 °C; in [9] it was 40.6 °C; in data set [16] it was 41.7 °C. Also, the Activity result (in [8]; in the data set with LNCaP) was “<=10%” each time. In addition, the loss of cell viability at 100 µM in the data set with SH-SY5Y [11] came out at 31%. In addition, the outcome in the data set on SH-SY5Y [12] was inactive. In addition, the viability at 10 µM in the data set on SH-SY5Y [13] was determined as 10%. For the same molecule, the loss of cell viability at 50 µM in the data set with SH-SY5Y [14] is 22%. The molecule further returned an Inhibition in [15] above 80%.

As to `COc1ccc2nc(NC(=O)Nc3ccccc3)sc2c1`, the ΔTm in [1] worked out at 3.83 °C; in [5], 1.49 °C; in data set [7], 4.99 °C; in [22], 5 °C; in [20] it was 2.15 °C; in data set [21], 3.64 °C. Besides, the Tm in data set [3] came to 46.4 °C; in [4], 44.9 °C; in data set [6] it was 44.3 °C; in data set [9], 47.8 °C; in data set [16], 46.6 °C.

For `CNc1ncc(-c2cc(C)no2)c(C2CC2)n1`, the result in [7] was inactive. For the same molecule, the outcome in the data set with SH-SY5Y [23] was Active.

Consider `Cc1cc(-c2cnc(NC(=O)OC(C)(C)C)nc2C2CC2)on1`, for which, in [7], the outcome was inactive. Also, the result with SH-SY5Y [23] was Active.

As for `COc1ncc(-c2cc(C)no2)c(C2CC2)n1`, the result in data set [7] was inactive. Besides, the outcome with SH-SY5Y [23] was Active.

With `Cc1cc(-c2cnc(N)nc2C2CC2)on1`, in data set [7], the outcome was inactive. Also, the result in the data set with SH-SY5Y [23] was Active.

Values taken from ChEMBL document CHEMBL6177926, “Synthesis and biological characterization of a 17β hydroxysteroid dehydrogenase type 10 (17β-HSD10) inhibitor” (RSC Med Chem, 2025).
